Data reported in ChEMBL document CHEMBL6134795, “Mannich reaction mediated derivatization of chromones and their biological evaluations as putative multipotent ligands for the treatment of Alzheimer's disease” (RSC Med Chem, 2024).
Active and inactive are the calls of the source. The calls are words filed in the database; no cut-off is given here.

How the values were obtained:
Cholinesterase [1] = target: T1, Cholinesterase (Homo sapiens, UniProt P06276); assay: Inhibition of recombinant BuChE (unknown origin) using BTCI as substrate at 20 uM preincubated for 30 mins followed by substrate addition by TECAN multiplate reader analysis relative to control
In short: (§1)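 Ellman method as for AChE, using butyrylcholinesterase with BTCI as substrate. Enzyme and compound preincubated 30 min at 37 °C in a CO2 incubator, then DTNB and BTCI added; absorbance read at 417 nm. Screening at 20 μM as % inhibition; IC50 for compounds exceeding 50% inhibition at 20 μM. Triplicate.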

[2] = target: Amyloid-beta precursor protein (Homo sapiens) (UniProt P05067); assay: Inhibition of self-induced amyloid beta (1 to 42 residues) (unknown origin) aggregation at 20 uM incubated at 48 hrs by fluorimetry-based thioflavin T assay
In short: (§2)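 Aβ1-42 pretreated with HFIP (1 mg mL−1) and dried, then incubated with compound (20 μM) at 37 °C for 24 h; an aliquot transferred and incubated further to 48 h. Glycine–NaOH buffer pH 8.0 with 5 μM ThT added; fluorescence read at 440–485 nm. % inhibition calculated against the Aβ-only control taken as 0%.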

[3] = target: Amyloid-beta precursor protein (Homo sapiens) (UniProt P05067); assay: Inhibition of self-induced amyloid beta (1 to 42 residues) (unknown origin) aggregation at 20 uM incubated at 24 hrs by fluorimetry-based thioflavin T assay; in short: as §2
[4] = target: T2, Amine oxidase [flavin-containing] B (Homo sapiens, UniProt P27338); assay: Inhibition of recombinant MAO-B (unknown origin) at 20 uM preincubated for 30 mins followed substrate addition by Amplex Red reagent based fluorescence analysis relative to control
T2 sequence (P27338 whole entry): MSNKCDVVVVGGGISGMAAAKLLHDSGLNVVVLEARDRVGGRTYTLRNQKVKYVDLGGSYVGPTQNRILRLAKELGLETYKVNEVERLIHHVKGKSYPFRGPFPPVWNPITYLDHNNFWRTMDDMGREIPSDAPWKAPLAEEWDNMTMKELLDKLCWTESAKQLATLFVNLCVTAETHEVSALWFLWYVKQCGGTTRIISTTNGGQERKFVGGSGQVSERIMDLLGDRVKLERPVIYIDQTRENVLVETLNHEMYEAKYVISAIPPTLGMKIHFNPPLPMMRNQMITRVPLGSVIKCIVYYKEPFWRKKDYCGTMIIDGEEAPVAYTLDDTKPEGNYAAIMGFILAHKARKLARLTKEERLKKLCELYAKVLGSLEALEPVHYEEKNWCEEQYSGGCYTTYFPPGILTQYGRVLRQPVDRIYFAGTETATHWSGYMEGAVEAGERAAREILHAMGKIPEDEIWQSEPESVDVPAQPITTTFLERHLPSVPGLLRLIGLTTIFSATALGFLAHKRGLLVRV
In short: (§3)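 Recombinant MAO enzyme preincubated with compound 30 min at 37 °C; substrate, HRP and Amplex Red working solution then added; H2O2 formation read at 37 °C by fluorescence, ex 545/em 590 nm. Screening at 20 μM as % inhibition versus control; IC50 only for compounds above 50% inhibition at 20 μM; triplicate (n = 3).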

[5] = target: T3, Amine oxidase [flavin-containing] A (Homo sapiens, UniProt P21397); assay: Inhibition of recombinant MAO-A (unknown origin) at 20 uM preincubated for 30 mins followed substrate addition by Amplex Red reagent based fluorescence analysis relative to control; in short: as §3
T3 sequence (P21397 whole entry): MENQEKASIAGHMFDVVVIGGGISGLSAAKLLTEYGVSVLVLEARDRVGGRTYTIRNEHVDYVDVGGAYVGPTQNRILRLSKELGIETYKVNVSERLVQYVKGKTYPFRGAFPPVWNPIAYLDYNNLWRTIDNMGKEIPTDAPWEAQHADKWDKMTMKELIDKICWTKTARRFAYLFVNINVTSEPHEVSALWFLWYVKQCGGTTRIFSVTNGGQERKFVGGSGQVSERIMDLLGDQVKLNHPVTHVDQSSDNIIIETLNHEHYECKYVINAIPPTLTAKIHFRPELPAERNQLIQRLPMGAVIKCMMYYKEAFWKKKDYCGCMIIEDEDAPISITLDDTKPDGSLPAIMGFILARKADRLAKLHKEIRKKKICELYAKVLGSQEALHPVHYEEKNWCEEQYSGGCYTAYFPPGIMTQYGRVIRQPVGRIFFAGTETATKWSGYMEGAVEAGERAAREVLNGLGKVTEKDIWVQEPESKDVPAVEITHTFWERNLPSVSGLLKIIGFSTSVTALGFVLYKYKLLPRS

Cholinesterase [6] = target: T1, Cholinesterase; assay: Inhibition of BuChE (unknown origin); in short: as §1
[7] = target: T2, Amine oxidase [flavin-containing] B; assay: Inhibition of MAO-B (unknown origin)
Acetylcholinesterase = Acetylcholinesterase (Homo sapiens, UniProt P22303); assay: Inhibition of AChE (unknown origin)
In short: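 Recombinant AChE (0.5 U ml-1) preincubated with compound for 30 min at 37 °C in a CO2 incubator. DTNB and acetylthiocholine substrate (AChSI) then added, and absorbance read at 417 nm. Screening at 20 μM as % inhibition; IC50 determined for compounds giving over 50% inhibition at 20 μM. Run in triplicate.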

[8] = target: Amyloid-beta precursor protein (Homo sapiens) (UniProt P05067); assay: Inhibition of self-induced amyloid beta (1 to 42 residues) (unknown origin) aggregation assessed as reduction in fibrils formation measured after 72 hrs by FE-SEM analysis
In short: (§4)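 HFIP-pretreated Aβ1-42 incubated with or without inhibitor for 72 h; samples placed on carbon-coated copper grids, dried 1 h at 37 °C, imaged by FE-SEM. Glycine–NaOH buffer served as blank and Aβ alone as control.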

[9] = target: Amyloid-beta precursor protein (Homo sapiens) (UniProt P05067); assay: Inhibition of self-induced amyloid beta (1 to 42 residues) (unknown origin) aggregation assessed as reduction in plaques formation measured after 72 hrs by FE-SEM analysis; in short: as §4

T1 sequence (P06276 whole entry): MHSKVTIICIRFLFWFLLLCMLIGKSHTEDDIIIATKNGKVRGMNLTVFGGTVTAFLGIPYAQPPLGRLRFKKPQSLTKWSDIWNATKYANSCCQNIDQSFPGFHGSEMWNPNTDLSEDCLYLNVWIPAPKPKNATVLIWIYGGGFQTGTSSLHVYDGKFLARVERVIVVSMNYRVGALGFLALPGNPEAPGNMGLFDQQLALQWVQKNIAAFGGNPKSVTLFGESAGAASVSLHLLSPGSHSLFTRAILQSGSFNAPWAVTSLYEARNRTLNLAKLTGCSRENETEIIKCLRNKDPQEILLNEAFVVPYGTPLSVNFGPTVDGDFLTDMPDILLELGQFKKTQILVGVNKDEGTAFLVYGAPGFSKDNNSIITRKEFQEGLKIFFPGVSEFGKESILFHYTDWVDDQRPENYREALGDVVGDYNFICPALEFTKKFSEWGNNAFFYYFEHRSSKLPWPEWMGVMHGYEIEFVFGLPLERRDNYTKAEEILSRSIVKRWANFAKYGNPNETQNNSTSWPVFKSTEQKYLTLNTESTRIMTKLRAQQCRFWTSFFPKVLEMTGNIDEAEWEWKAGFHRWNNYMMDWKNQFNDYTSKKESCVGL
Amyloid-beta precursor protein (Homo sapiens), sequence (P05067 whole entry, the tested form may be a part): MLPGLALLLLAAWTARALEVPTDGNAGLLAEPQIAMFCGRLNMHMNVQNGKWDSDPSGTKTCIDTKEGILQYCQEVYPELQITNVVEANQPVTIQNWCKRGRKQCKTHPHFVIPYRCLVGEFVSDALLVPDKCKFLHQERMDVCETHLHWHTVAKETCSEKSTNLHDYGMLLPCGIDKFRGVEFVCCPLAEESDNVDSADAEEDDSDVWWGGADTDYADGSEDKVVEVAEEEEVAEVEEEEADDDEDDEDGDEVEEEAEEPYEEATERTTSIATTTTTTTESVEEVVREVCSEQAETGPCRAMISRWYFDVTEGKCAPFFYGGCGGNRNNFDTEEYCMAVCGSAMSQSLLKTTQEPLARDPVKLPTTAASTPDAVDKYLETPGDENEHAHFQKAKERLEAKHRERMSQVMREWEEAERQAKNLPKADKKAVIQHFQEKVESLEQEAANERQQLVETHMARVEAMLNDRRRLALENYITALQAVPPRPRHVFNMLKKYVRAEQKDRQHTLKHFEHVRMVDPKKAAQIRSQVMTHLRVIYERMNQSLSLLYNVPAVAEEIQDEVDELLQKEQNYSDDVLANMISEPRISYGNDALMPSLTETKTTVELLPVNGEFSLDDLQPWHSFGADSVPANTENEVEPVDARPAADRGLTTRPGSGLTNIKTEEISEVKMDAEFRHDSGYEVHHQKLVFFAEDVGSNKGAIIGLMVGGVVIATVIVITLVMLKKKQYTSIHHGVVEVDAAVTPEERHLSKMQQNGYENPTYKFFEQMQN
Acetylcholinesterase, sequence (P22303 whole entry): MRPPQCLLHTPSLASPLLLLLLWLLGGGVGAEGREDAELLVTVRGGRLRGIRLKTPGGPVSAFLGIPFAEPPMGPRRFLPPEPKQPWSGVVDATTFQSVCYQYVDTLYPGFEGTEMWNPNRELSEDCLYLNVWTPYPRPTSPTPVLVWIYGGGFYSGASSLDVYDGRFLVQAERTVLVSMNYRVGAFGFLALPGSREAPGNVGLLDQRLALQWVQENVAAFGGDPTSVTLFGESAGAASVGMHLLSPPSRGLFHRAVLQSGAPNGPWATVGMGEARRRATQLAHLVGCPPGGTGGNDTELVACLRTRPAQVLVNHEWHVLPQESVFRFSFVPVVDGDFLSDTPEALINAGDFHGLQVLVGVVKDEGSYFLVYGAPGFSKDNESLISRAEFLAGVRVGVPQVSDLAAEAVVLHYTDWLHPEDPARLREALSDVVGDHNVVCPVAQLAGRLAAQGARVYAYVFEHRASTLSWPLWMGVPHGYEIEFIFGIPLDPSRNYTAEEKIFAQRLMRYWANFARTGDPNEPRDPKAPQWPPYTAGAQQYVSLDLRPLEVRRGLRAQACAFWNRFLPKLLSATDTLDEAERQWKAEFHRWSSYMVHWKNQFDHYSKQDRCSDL

Structure (SMILES)	inhibition (Cholinesterase [1]) [%]	inhibition [2] [%]	inhibition [3] [%]	inhibition at 20 µM [4] [%]	further results
C#CCCCOc1c(CN2CCCCC2)cc(-c2cc(=O)c3ccccc3o2)cc1CN1CCCCC1	13.7	18	12	19.7	–
C#CCOc1c(CN2CCOCC2)cc(-c2cc(=O)c3ccccc3o2)cc1CN1CCOCC1	9.03	23.3	14.4	36.5	–
C#CCCOc1c(CN2CCOCC2)cc(-c2cc(=O)c3ccccc3o2)cc1OC	3.11	–	–	26.6	inhibition at 20 µM [5]: 7.98%
C#CCCCOc1c(CN2CCOCC2)cc(-c2cc(=O)c3ccccc3o2)cc1OCC	6.37	–	–	18.2	–
O=C(NCCC1CCN(Cc2ccccc2)CC1)c1coc2cc(OCc3ccccc3)ccc2c1=O	–	–	–	–	IC50 (Cholinesterase [6]): 5240 nM; IC50 [7]: 272 nM; IC50 (Acetylcholinesterase): 370 nM
C#CCOc1ccc(-c2cc(=O)c3ccccc3o2)cc1CN1CCOCC1	4.21	11.6	9	28.1	–
C#CCCCOc1c(CN2CCN(Cc3ccccc3)CC2)cc(-c2cc(=O)c3ccccc3o2)cc1OC	7.42	28.1	22.9	22.8	inhibition at 20 µM [5]: 5.26%
C#CCOc1c(CN2CCOCC2)cc(-c2cc(=O)c3ccccc3o2)cc1OCC	–	–	–	8.37	–
Oc1ccc(/C=C/c2cc(O)cc(O)c2)cc1	–	–	–	–	inhibition [8]: Active; inhibition [9]: Active
C#CCCOc1c(CN2CCOCC2)cc(-c2cc(=O)c3ccccc3o2)cc1OCC	4.42	23.7	24.6	6.89	–
